Test results reported in ChEMBL document CHEMBL1152936, “Human sialidase inhibitors: design, synthesis, and biological evaluation of 4-acetamido-5-acylamido-2-fluoro benzoic acids” (Bioorg Med Chem, 2009).
Active and inactive are the calls of the source. The calls are words filed in the database; no cut-off is given here.

Assays:
[1] = target: Sialidase-1 (Homo sapiens) (UniProt Q99519); test: Inhibition of human NEU1 transiently transfected in HEK293 cells at 1 mM by fluorimetric analysis; format: cell-based
Summary of the method: (§1)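 Enzyme source was the crude supernatant of homogenates from HEK-293 cells transiently transfected with a full-length human sialidase cDNA plasmid. The reaction contained 10–20 nmol substrate (4MU-Neu5Ac) as bound sialic acid, 0.2 mg BSA, sodium acetate pH 4.6 and 0.2 mg Triton X-100. It was incubated at 37 °C for 10–30 min, and released sialic acid was quantified. Inhibitors were tested at 1 mM and reported as percent inhibition.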

[2] = target: T1, Sialidase-4 (Homo sapiens) (UniProt Q8WWR8); test: Inhibition of human NEU4 transiently transfected in HEK293 cells at 1 mM by fluorimetric analysis; format: cell-based; summary of the method: as §1
T1 sequence (whole entry): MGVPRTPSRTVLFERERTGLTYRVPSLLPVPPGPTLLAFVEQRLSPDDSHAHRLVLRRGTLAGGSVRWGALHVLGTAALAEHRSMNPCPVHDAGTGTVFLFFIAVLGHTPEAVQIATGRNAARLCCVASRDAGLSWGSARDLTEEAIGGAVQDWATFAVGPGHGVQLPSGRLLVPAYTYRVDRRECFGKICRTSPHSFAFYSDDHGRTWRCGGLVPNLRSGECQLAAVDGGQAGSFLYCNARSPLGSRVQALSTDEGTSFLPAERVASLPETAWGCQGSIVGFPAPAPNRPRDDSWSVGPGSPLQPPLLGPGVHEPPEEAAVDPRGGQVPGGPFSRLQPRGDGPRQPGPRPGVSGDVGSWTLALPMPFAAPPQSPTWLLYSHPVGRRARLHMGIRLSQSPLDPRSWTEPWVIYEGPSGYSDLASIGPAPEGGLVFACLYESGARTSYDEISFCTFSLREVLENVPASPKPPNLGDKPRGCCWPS

[3] = target: T2, Sialidase-3 (Homo sapiens) (UniProt Q9UQ49); test: Inhibition of human NEU3 transiently transfected in HEK293 cells at 1 mM by fluorimetric analysis; format: cell-based; summary of the method: as §1
T2 sequence (whole entry): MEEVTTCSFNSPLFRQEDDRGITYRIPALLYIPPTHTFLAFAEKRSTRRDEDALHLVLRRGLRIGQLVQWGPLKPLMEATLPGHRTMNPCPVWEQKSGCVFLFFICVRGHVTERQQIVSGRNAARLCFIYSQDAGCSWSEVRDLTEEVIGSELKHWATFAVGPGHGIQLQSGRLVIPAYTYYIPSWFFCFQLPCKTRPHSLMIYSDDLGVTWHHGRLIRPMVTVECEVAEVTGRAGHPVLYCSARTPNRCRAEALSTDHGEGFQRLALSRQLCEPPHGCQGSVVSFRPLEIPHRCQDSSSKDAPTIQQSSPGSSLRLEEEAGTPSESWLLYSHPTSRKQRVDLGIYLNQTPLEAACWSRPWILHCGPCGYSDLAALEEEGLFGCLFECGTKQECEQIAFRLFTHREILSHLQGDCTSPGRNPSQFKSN

[4] = target: T3, Sialidase-3 (Homo sapiens, UniProt Q9UQ49); test: Inhibition of human NEU3 transiently transfected in HEK293T cells by fluorimetric high-performance liquid chromatography; format: cell-based, HEK-293T
T3 sequence (Q9UQ49 whole entry): T2 sequence (whole entry)
Summary of the method: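 Crude supernatant of homogenates from HEK-293 cells transiently transfected with full-length human sialidase cDNA. Reaction: 10–20 nmol substrate as bound sialic acid, 0.2 mg BSA, sodium acetate pH 4.6, 0.2 mg Triton X-100.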

[5] = target: T3, Sialidase-3; test: Inhibition of human NEU3 transiently transfected in HEK293 cells by fluorimetric analysis; format: cell-based
Summary of the method: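 The sialidase was the crude supernatant of homogenized HEK-293 cells transiently transfected with full-length human NEU3 cDNA. The mixture held 10–20 nmol 4MU-Neu5Ac as bound sialic acid, 0.2 mg BSA, sodium acetate pH 4.6 and 0.2 mg Triton X-100, run at 37 °C for 10–30 min. Released sialic acid was measured, and IC50 came from nonlinear regression of concentration–inhibition curves.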

[6] = target: T4, Sialidase-4 (Homo sapiens, UniProt Q8WWR8); test: Inhibition of human NEU4 transiently transfected in HEK293 cells by fluorimetric analysis
T4 sequence (Q8WWR8 whole entry): T1 sequence (whole entry)

CC(=O)Nc1cc(F)c(C(=O)O)cc1NC(=O)C(C)C
inhibition [1]: inactive
inhibition [2]: 11%
inhibition [3]: inactive

CC(=O)N[C@H]1[C@H]([C@H](O)[C@H](O)CO)OC(C(=O)O)=C[C@@H]1O [NEU5AC2EN]
IC50 [4]: 60 µM

CCC(CC)C(=O)Nc1cc(C(=O)O)c(F)cc1NC(C)=O
inhibition [1]: inactive
inhibition [2]: < 5%
inhibition [3]: inactive

CCC(C)C(=O)Nc1cc(C(=O)O)c(F)cc1NC(C)=O (stereo unspecified)
inhibition [1]: inactive
inhibition [2]: inactive
inhibition [3]: inactive

CC(=O)Nc1cc(F)c(C(=O)O)cc1NC(=O)C(C)(C)C
inhibition [1]: inactive
inhibition [2]: < 5%
inhibition [3]: inactive

CC(=O)Nc1cc(F)c(C(=O)O)cc1NC(=O)C1CC1
inhibition [1]: inactive
inhibition [2]: inactive
inhibition [3]: inactive

CCCCC(=O)Nc1cc(C(=O)O)c(F)cc1NC(C)=O
inhibition [1]: inactive
inhibition [2]: < 5%
inhibition [3]: 13%

CC(=O)Nc1cc(F)c(C(=O)O)cc1NC(=O)c1ccccc1
inhibition [1]: inactive
inhibition [2]: inactive
inhibition [3]: inactive

CCCC(=O)Nc1cc(C(=O)O)c(F)cc1NC(C)=O
inhibition [1]: inactive
inhibition [2]: < 5%
inhibition [3]: inactive

CC(=O)Nc1cc(F)c(C(=O)O)cc1NC(=O)C1CCCCC1
inhibition [1]: inactive
inhibition [2]: 6%
inhibition [3]: inactive

CC(=O)Nc1cc(F)c(C(=O)O)cc1NC(=O)C1CCCC1
inhibition [1]: inactive
inhibition [2]: inactive
inhibition [3]: inactive

CC(=O)Nc1cc(F)c(C(=O)O)cc1NC(C)=O
inhibition [1]: inactive
inhibition [2]: 8%
IC50 [5]: > 2000 µM
inhibition [3]: 23%

CC(=O)Nc1cc(F)c(C(=O)O)cc1NC(=O)c1ccc(-c2ccccc2)cc1
inhibition [1]: inactive
IC50 [5]: ≥ 5000 µM
IC50 [6]: ≥ 5000 µM

CC(=O)Nc1cc(F)c(C(=O)O)cc1NC(=O)c1ccc2ccccc2c1
inhibition [1]: inactive
inhibition [2]: 10%
inhibition [3]: 8%
